Data taken from ChEMBL document CHEMBL4811313, “Himalaquinones A-G, Angucyclinone-Derived Metabolites Produced by the Himalayan Isolate Streptomyces sp. PU-MM59” (J Nat Prod, 2021).
Active and inactive are the calls of the source. The calls are words filed in the database; no cut-off is given here.

Key:
Staphylococcus aureus = experiment: Antibacterial activity against Staphylococcus aureus ATCC 6538 at <= 133 uM incubated for 16 hrs; format: functional, organism-based; conditions: dose microM <=133, time 16.0 hrs
Summary of the method: (§1)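 Microbial strains from ATCC or NRRL, tested in triplicate with a top concentration of 133 μM. Positive controls were kanamycin and ampicillin (S. aureus, M. luteus, S. enterica, E. coli) and amphotericin B (S. cerevisiae).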

Bacillus spizizenii = experiment: Antibacterial activity against Bacillus subtilis ATCC 6633 at <= 133 uM incubated for 16 hrs; format: functional, organism-based; conditions: dose microM <=133, time 16.0 hrs; summary of the method: as §1
Saccharomyces cerevisiae = experiment: Antifungal activity against Saccharomyces cerevisiae ATCC 204508 at <= 133 uM after 16 hrs; format: functional, organism-based; conditions: dose microM <=133, time 16.0 hrs; summary of the method: as §1
Salmonella enterica = experiment: Antibacterial activity against Salmonella enterica ATCC 10708 at <= 133 uM incubated for 16 hrs; format: functional, organism-based; conditions: dose microM <=133, time 16.0 hrs; summary of the method: as §1
PC-3 [1] = experiment: Cytotoxicity against human PC3 cells assessed as reduction in cell viability at 80 uM after 72 hrs by resazurin dye based fluorescence analysis; format: functional
Summary of the method: (§2)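 A549 (non-small-cell lung) and PC3 (prostate) human cancer cells from ATCC. Viability was read after 72 h, in triplicate. Runs were either a single 80 μM concentration or a dose-response. Actinomycin D served as the positive control.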

Micrococcus luteus = experiment: Antibacterial activity against Micrococcus luteus NRRL B-287 at <= 133 uM incubated for 16 hrs; format: functional, organism-based; conditions: dose microM <=133, time 16.0 hrs; summary of the method: as §1
Mycolicibacterium aurum = experiment: Antibacterial activity against Mycobacterium aurum ATCC 23366 at <= 133 uM incubated for 16 hrs; format: functional, organism-based; conditions: dose microM <=133, time 16.0 hrs; summary of the method: as §1
A549 [2] = experiment: Cytotoxicity against human A549 cells assessed as reduction in cell viability at 80 uM after 72 hrs by resazurin dye based fluorescence analysis; format: functional; summary of the method: as §2
Escherichia coli = experiment: Antibacterial activity against Escherichia coli NRRL B-3708 at <= 133 uM incubated for 16 hrs; format: functional, organism-based; conditions: dose microM <=133, time 16.0 hrs; summary of the method: as §1
A549 [3] = experiment: Cytotoxicity against human A549 cells assessed as reduction in cell viability after 72 hrs by resazurin dye based fluorescence analysis; format: functional; conditions: A549, 72 h; summary of the method: as §2
[4] = molecular target: Eukaryotic translation initiation factor 4E-binding protein 1 (Homo sapiens) (UniProt Q13541); experiment: Inhibition of 4E-BP1 phosphorylation in human HCT116 cells at 2 uM after 6 hrs by Western blot analysis; format: cell-based; conditions: HCT-116
Eukaryotic translation initiation factor 4E-binding protein 1 (Homo sapiens), sequence (Q13541 whole entry): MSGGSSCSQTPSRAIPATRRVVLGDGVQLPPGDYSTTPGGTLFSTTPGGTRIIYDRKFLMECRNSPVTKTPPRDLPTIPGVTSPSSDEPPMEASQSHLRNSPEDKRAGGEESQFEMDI
Summary of the method: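 HCT116 cells were treated 6 h with 2 μM compound or with DMSO as negative control. Lysate was run on SDS-PAGE, blotted to PVDF and probed for phospho-4E-BP1 (Thr37/46, Ser65, Thr70), with chemiluminescent detection.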

PC-3 [5] = experiment: Cytotoxicity against human PC3 cells assessed as reduction in cell viability after 72 hrs by resazurin dye based fluorescence analysis; format: functional; conditions: PC-3, 72 h; summary of the method: as §2
[6] = Toxicity in axolotl embryo at 1 uM after 7 days by tail regeneration assay; conditions: ambystoma mexicanum, 168 h, time 7 day
Summary of the method: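 Stage 42 embryos manually hatched, anaesthetised with benzocaine, given 2 mm tail amputations, then reared with or without test agent in artificial pond water at 18–19 °C for 7 days postamputation. Imaged at 0 and 7 DPA. Agents dissolved in DMSO, 0.1% final DMSO. Vehicle served as negative control, geldanamycin as positive control.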

[7] = Toxicity in axolotl embryo at 10 uM after 7 days by tail regeneration assay; conditions: ambystoma mexicanum, 168 h, time 7 day
Summary of the method: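 Stage 42 axolotl embryos were hatched manually, anesthetized with benzocaine and given 2 mm tail amputations. They were reared at 18–19 °C in artificial pond water with compound (10 μM; one compound at 1.0 μM) in 0.1% final DMSO. Regeneration was imaged at 0 and 7 days postamputation. DMSO was the negative control and geldanamycin the positive control.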

Row | SMILES | Activity (Staphylococcus aureus) | Activity (Bacillus spizizenii) | Activity (Saccharomyces cerevisiae) | Activity (Salmonella enterica) | Activity (Micrococcus luteus) | Activity (Mycolicibacterium aurum) | Activity (Escherichia coli) | IC50 (A549 [3]) | inhibition [4] | IC50 (PC-3 [5]) | Activity [7] | also measured
1 | COc1cccc2c1C(=O)c1ccc(/C=C(\C)CC(=O)O)c(O)c1C2=O | inactive | inactive | inactive | inactive | inactive | inactive | inactive | – | – | – | – | Activity (PC-3 [1]): inactive; Activity (A549 [2]): inactive
2 | C[C@@H]1O[C@@H](O[C@H]2CC[C@H](O[C@@]3(C)CC(=O)[C@]4(O)C5=C(C=C[C@]4(O)C3)C(=O)c3c(ccc([C@H]4C[C@@H](O)[C@H](O[C@H]6CC[C@H](O)[C@H](C)O6)[C@@H](C)O4)c3O)C5=O)O[C@H]2C)C=CC1=O [SAQUAYAMYCIN K] | – | – | – | – | – | – | – | < 500 nM | Active | < 500 nM | – | –
3 | CC(=O)OC(=O)C(O)/C(C)=C\c1c(O)cc2c(c1O)C(=O)c1cccc(O)c1C2=O (stereo unspecified) | inactive | inactive | inactive | inactive | inactive | inactive | inactive | – | – | – | – | Activity (PC-3 [1]): inactive; Activity (A549 [2]): inactive
4 | COc1cccc2c1C(=O)c1cc(O)c(/C=C(/C)CC(=O)O)c(O)c1C2=O | inactive | inactive | inactive | inactive | inactive | inactive | inactive | – | – | – | – | Activity (PC-3 [1]): inactive; Activity (A549 [2]): inactive
5 | C[C@@H]1O[C@@H](O[C@H]2[C@H](O)C[C@H](c3ccc4c(c3O)C(=O)C3=C(C4=O)[C@@]4(O)C(=O)C[C@](C)(O[C@H]5CC[C@H](O[C@H]6C=CC(=O)[C@H](C)O6)[C@H](C)O5)C[C@@]4(O)C=C3)O[C@@H]2C)C=CC1=O [SAQUAYAMYCINS A] | – | – | – | – | – | – | – | < 500 nM | Active | < 500 nM | – | Activity [6]: Toxic
6 | Cc1cc(O)c2c3c(ccc2c1)C(=O)c1c(O[C@H]2C[C@@H](O)[C@H](O[C@H]4C[C@@H](O)[C@H](O)[C@@H](C)O4)[C@@H](C)O2)cccc1C3=O [LANDOMYCIN O] | – | – | – | – | – | – | – | – | – | – | Toxic | –
7 | C[C@@H]1O[C@@H](O[C@@H]2C[C@H](c3ccc4c(c3O)C(=O)C3=C(C4=O)[C@@]4(O[C@H]5CC[C@H](O)[C@H](C)O5)C(=O)C[C@](C)(O)C[C@@]4(O)C=C3)O[C@H](C)[C@H]2O)CC[C@@H]1O[C@H]1C[C@@H](O)[C@H](O)[C@@H](C)O1 | – | – | – | – | – | – | – | – | – | – | Non-Toxic | –
8 | C[C@@H]1O[C@@H](O[C@H]2CC[C@H](O[C@@]3(C)CC(=O)[C@]4(O)C5=C(C=C[C@]4(O)C3)C(=O)c3c(ccc([C@H]4C[C@@H](O)[C@H](O[C@@H]6O[C@@H](C)C(=O)C=C6N)[C@@H](C)O4)c3O)C5=O)O[C@H]2C)C=CC1=O [SAQUAYAMYCIN I] | – | – | – | – | – | – | – | – | – | – | Non-Toxic | –
9 | C[C@@H]1O[C@@H](O[C@H]2CC[C@H](O[C@@]3(C)CC(=O)[C@]4(O)C5=C(C=C[C@]4(O)C3)C(=O)c3c(ccc([C@H]4C[C@H]6O[C@H]7CC(=O)[C@H](C)O[C@H]7O[C@H]6[C@@H](C)O4)c3O)C5=O)O[C@H]2C)C=CC1=O | – | – | – | – | – | – | – | < 500 nM | Active | < 500 nM | – | –
10 | C[C@@H]1O[C@H]2O[C@H]3[C@@H](C)O[C@@H](c4ccc5c(c4O)C(=O)C4=C(C5=O)[C@@]5(O)C(=O)C[C@](C)(O[C@H]6CC[C@H](O[C@H]7CC[C@H](O)[C@H](C)O7)[C@H](C)O6)C[C@@]5(O)C=C4)C[C@H]3O[C@H]2CC1=O | – | – | – | – | – | – | – | < 500 nM | Active | < 500 nM | Non-Toxic | –
11 | COC(=O)C/C(C)=C\c1c(O)cc2c(c1O)C(=O)c1cccc(O)c1C2=O | inactive | inactive | inactive | inactive | inactive | inactive | inactive | – | – | – | – | Activity (PC-3 [1]): inactive; Activity (A549 [2]): inactive
12 | Cc1cc(O)c2c3c(ccc2c1)C(=O)c1c(O[C@H]2C[C@@H](O)[C@H](O[C@H]4C[C@@H](O[C@H]5CC[C@H](O[C@H]6C[C@@H](O)[C@H](O[C@H]7C[C@@H](O)[C@H](O)[C@@H](C)O7)[C@@H](C)O6)[C@H](C)O5)[C@H](O)[C@@H](C)O4)[C@@H](C)O2)cccc1C3=O [LANDOMYCIN M] | – | – | – | – | – | – | – | – | – | – | Toxic | –
13 | C/C(=C/c1c(O)cc2c(c1O)C(=O)c1cccc(O)c1C2=O)CC(=O)O | inactive | inactive | inactive | inactive | inactive | inactive | inactive | – | – | – | – | Activity (PC-3 [1]): inactive; Activity (A549 [2]): inactive
14 | Cc1cc(O)c2c(c1)C[C@@H](O)C1=C2C(=O)c2cccc(O[C@H]3C[C@@H](O)[C@H](O[C@H]4C[C@@H](O[C@H]5CC[C@H](O[C@H]6C[C@@H](O)[C@H](O[C@H]7C[C@@H](O)[C@H](O)[C@@H](C)O7)[C@@H](C)O6)[C@H](C)O5)[C@H](O)[C@@H](C)O4)[C@@H](C)O3)c2C1=O [LANDOMYCIN V] | – | – | – | – | – | – | – | – | – | – | Toxic | –
15 | Cc1cc(O)c2c(c1)C[C@@H](O)C1=C2C(=O)c2cccc(O[C@H]3C[C@@H](O)[C@H](O[C@H]4C[C@@H](O[C@H]5CC[C@H](O[C@H]6CC[C@H](O[C@H]7C[C@@H](O[C@H]8CC[C@H](O)[C@H](C)O8)[C@H](O)[C@@H](C)O7)[C@@H](C)O6)[C@H](C)O5)[C@H](O)[C@@H](C)O4)[C@@H](C)O3)c2C1=O | – | – | – | – | – | – | – | < 500 nM | Active | < 500 nM | – | –
16 | COc1cccc2c1C(=O)C1=C(C2=O)c2c(O)cc(C)cc2[C@@H](O)[C@H]1O | inactive | inactive | inactive | inactive | inactive | inactive | inactive | 1880 nM | inactive | 320 nM | Non-Toxic | –
17 | C[C@@H]1O[C@H]2O[C@H]3[C@@H](C)O[C@@H](c4ccc5c(c4O)C(=O)C4=C(C5=O)[C@@]5(O)C(=O)C[C@](C)(O)C[C@@]5(O)C=C4)C[C@H]3O[C@H]2CC1=O | – | – | – | – | – | – | – | – | – | – | Non-Toxic | –
18 | Cc1cc(O)c2c3c(ccc2c1)C(=O)c1c(O[C@H]2C[C@@H](O)[C@H](O[C@H]4C[C@@H](O[C@H]5CC[C@H](O[C@H]6CC[C@H](O[C@H]7C[C@@H](O[C@H]8CC[C@H](O)[C@H](C)O8)[C@H](O)[C@@H](C)O7)[C@@H](C)O6)[C@H](C)O5)[C@H](O)[C@@H](C)O4)[C@@H](C)O2)cccc1C3=O | – | – | – | – | – | – | – | < 500 nM | Active | < 500 nM | – | –
19 | Cc1cc(O)c2c(c1)C[C@@H](O)C1=C2C(=O)c2c(O)ccc(O[C@H]3C[C@@H](O)[C@H](O[C@H]4C[C@@H](O[C@H]5CC[C@H](O[C@H]6C[C@@H](O)[C@H](O[C@H]7C[C@@H](O[C@H]8CC[C@H](O)[C@H](C)O8)[C@H](O)[C@@H](C)O7)[C@@H](C)O6)[C@H](C)O5)[C@H](O)[C@@H](C)O4)[C@@H](C)O3)c2C1=O [LANDOMYCIN A] | – | – | – | – | – | – | – | < 500 nM | Active | < 500 nM | – | –
20 | COc1cccc2c1C(=O)c1ccc(/C=C(/C)CC(=O)O)c(O)c1C2=O | inactive | inactive | inactive | inactive | inactive | inactive | inactive | – | – | – | – | Activity (PC-3 [1]): inactive; Activity (A549 [2]): inactive
21 | C[C@@H]1O[C@@H](O[C@H]2CC[C@H](O[C@@]3(C)CC(=O)[C@]4(O)C5=C(C=C[C@]4(O)C3)C(=O)c3c(ccc([C@H]4C[C@@H](O)[C@H](O)[C@@H](C)O4)c3O)C5=O)O[C@H]2C)C=CC1=O [SAQUAYAMYCIN G] | – | – | – | – | – | – | – | – | – | – | Non-Toxic | –
22 | C[C@@H]1O[C@@H](O[C@H]2CC[C@H](O[C@@]3(C)CC(=O)[C@]4(O)C5=C(C=C[C@]4(O)C3)C(=O)c3c(ccc([C@H]4C[C@H]6O[C@H]7CC(=O)[C@H](C)O[C@H]7O[C@H]6[C@@H](C)O4)c3O)C5=O)O[C@H]2C)C(N)=CC1=O | – | – | – | – | – | – | – | – | – | – | Non-Toxic | –
